Results reported in ChEMBL document CHEMBL3596194, “Design, synthesis and biological evaluation of bivalent benzoxazolone and benzothiazolone ligands as potential anti-inflammatory/analgesic agents” (Bioorg Med Chem, 2015).

tested on: SK-OV-3; experiment: Cytotoxicity against human SKOV3 cells up to 25 ug/ml after 48 hrs by neutral red assay relative to control; type: cell-based; conditions: sk-ov-3, 48 h
In short: (§1)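 Cells grown in RPMI-1640 with 10% bovine calf serum and amikacin at 37 °C, 5% CO2. Seeded at 25,000 cells/well and grown 24 h, then exposed 48 h to samples diluted in serum-free medium. Viability by Neutral Red; % decrease vs vehicle; IC50 from dose curves. Triplicate runs, mean reported; doxorubicin as positive control.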

Compound | Activity
c1ccc2sc(SCCCCN3CCN(CCCCSc4nc5ccccc5s4)CC3)nc2c1 | Non-toxic
O=c1sc2ccccc2n1CCCCCCN1CCN(CCCCn2c(=O)sc3ccccc32)CC1 | Non-toxic
O=c1sc2ccccc2n1CCCCCN1CCN(CCn2c(=O)sc3ccccc32)CC1 | Non-toxic
O=c1oc2ccccc2n1CCCCCN1CCN(CCCCCn2c(=O)oc3ccccc32)CC1 | Non-toxic

tested on: Rattus norvegicus; experiment: Antiinflammatory activity in albino rat assessed as inhibition of carrageenan-induced paw edema at 30 mg/kg, ip administered 1 hr prior to carrageenan challenge measured 2 hrs after induction of inflammation relative to control; type: functional; conditions: not given
In short: (§2)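 Adult albino rats of both sexes, 120–150 g, groups of five, pre-hydrated with 3 ml water orally. Compounds suspended in distilled water with few drops Tween 80, given ip 1 h before subplantar s.c. 1% carrageenan into right hind paw. Paw thickness measured by dial calipers, left paw as control. % inhibition = (1 – Lt/Lc) × 100 versus saline/Tween 80 group.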

Compound | inhibition in vivo at 30 mg/kg
c1ccc2sc(SCCCCN3CCN(CCCCSc4nc5ccccc5s4)CC3)nc2c1 | 64.3%
O=C(c1ccccc1)c1ccc2n1CCC2C(=O)O (stereo unspecified) [KETOROLAC] | 74.2%
O=c1sc2ccccc2n1CCCCCCN1CCN(CCCCCn2c(=O)sc3ccccc32)CC1 | 41.1%
O=c1sc2ccccc2n1CCCCCCN1CCN(CCCCCCn2c(=O)sc3ccccc32)CC1 | 37.5%

tested on: Vero; experiment: Cytotoxicity against African green monkey Vero cells after 48 hrs by neutral red assay relative to control; type: cell-based; conditions: chlorocebus sabaeus
In short: (§3)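 Cells grown in RPMI-1640 with 10% bovine calf serum and amikacin at 37°C, 5% CO₂. Seeded 25,000 cells/well, grown 24 h, then exposed to compounds diluted in serum-free medium for 48 h. Viability by Neutral Red uptake, % decrease versus vehicle control. IC50 from dose curves, triplicate means. Doxorubicin positive control.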

Compound | IC50
O=c1sc2ccccc2n1CCCCCCN1CCN(CCCCCn2c(=O)sc3ccccc32)CC1 | 25 µM
O=c1sc2ccccc2n1CCCCCN1CCN(CCn2c(=O)sc3ccccc32)CC1 | 23.8 µM
O=c1oc2ccccc2n1CCCCCN1CCN(CCCCCn2c(=O)oc3ccccc32)CC1 | 19.4 µM

tested on: KB; experiment: Cytotoxicity against human KB cells after 48 hrs by neutral red assay relative to control; type: cell-based; conditions: not given; in short: as §3

Compound | IC50
c1ccc2sc(SCCCCN3CCN(CCCCSc4nc5ccccc5s4)CC3)nc2c1 | 25 µM
O=c1sc2ccccc2n1CCCCCCN1CCN(CCCCn2c(=O)sc3ccccc32)CC1 | 19.5 µM
O=c1sc2ccccc2n1CCCCCCN1CCN(CCCCCCn2c(=O)sc3ccccc32)CC1 | 20.8 µM

tested on: not listed separately; experiment: Antiinflammatory activity in human SW1353 cells assessed as inhibition of PMA-induced NF-kappaB activity incubated for 30 mins prior to PMA challenge measured after 8 hrs by luciferase reporter gene assay; type: cell-based; conditions: not given
In short: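 SW1353 cells in DMEM/F12 with 10% FBS, electroporated with NF-κB luciferase plasmid (160 V, one 70-ms pulse), plated at 1.25 × 10⁵ cells/well. After 24 h, graded compound concentrations added 30 min before PMA 70 ng/mL, then 8 h incubation. Luciferase read-out, % inhibition versus vehicle, IC50 from dose curves. Sp-1 reporter served as nonspecific control.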

Compound | IC50
c1ccc2sc(SCCCCN3CCN(CCCCSc4nc5ccccc5s4)CC3)nc2c1 | 0.34 µM
O=c1sc2ccccc2n1CCCCCCN1CCN(CCCCCn2c(=O)sc3ccccc32)CC1 | 1.06 µM
O=c1sc2ccccc2n1CCCCCCN1CCN(CCCCn2c(=O)sc3ccccc32)CC1 | 0.83 µM
O=c1sc2ccccc2n1CCCCCCN1CCN(CCCCCCn2c(=O)sc3ccccc32)CC1 | 0.41 µM
O=c1sc2ccccc2n1CCCCCN1CCN(CCn2c(=O)sc3ccccc32)CC1 | 1.71 µM
O=c1oc2ccccc2n1CCCCCN1CCN(CCCCCn2c(=O)oc3ccccc32)CC1 | 3.43 µM

tested on: BT-549; experiment: Cytotoxicity against human BT549 cells up to 25 ug/ml after 48 hrs by neutral red assay relative to control; type: cell-based; conditions: bt-549, 48 h; in short: as §1

Compound | Activity
c1ccc2sc(SCCCCN3CCN(CCCCSc4nc5ccccc5s4)CC3)nc2c1 | Non-toxic
O=c1sc2ccccc2n1CCCCCN1CCN(CCn2c(=O)sc3ccccc32)CC1 | Non-toxic
O=c1oc2ccccc2n1CCCCCN1CCN(CCCCCn2c(=O)oc3ccccc32)CC1 | Non-toxic

tested on: KB; experiment: Cytotoxicity against human KB cells up to 25 ug/ml after 48 hrs by neutral red assay relative to control; type: cell-based; conditions: not given; in short: as §1

Compound | Activity
O=c1sc2ccccc2n1CCCCCN1CCN(CCCCCn2c(=O)sc3ccccc32)CC1 | Non-toxic
O=c1sc2ccccc2n1CCCCCCN1CCN(CCCCCn2c(=O)sc3ccccc32)CC1 | Non-toxic
O=c1sc2ccccc2n1CCCCCN1CCN(CCn2c(=O)sc3ccccc32)CC1 | Non-toxic
O=c1oc2ccccc2n1CCCCCN1CCN(CCCCCn2c(=O)oc3ccccc32)CC1 | Non-toxic

tested on: BT-549; experiment: Cytotoxicity against human BT549 cells after 48 hrs by neutral red assay relative to control; type: cell-based; conditions: BT-549, 48 h; in short: as §3

Compound | IC50
O=c1sc2ccccc2n1CCCCCN1CCN(CCCCCn2c(=O)sc3ccccc32)CC1 | 19.3 µM
O=c1sc2ccccc2n1CCCCCCN1CCN(CCCCCn2c(=O)sc3ccccc32)CC1 | 19.6 µM
O=c1sc2ccccc2n1CCCCCCN1CCN(CCCCn2c(=O)sc3ccccc32)CC1 | 21.3 µM
O=c1sc2ccccc2n1CCCCCCN1CCN(CCCCCCn2c(=O)sc3ccccc32)CC1 | 24.3 µM

tested on: SK-OV-3; experiment: Cytotoxicity against human SKOV3 cells after 48 hrs by neutral red assay relative to control; type: cell-based; conditions: SK-OV-3, 48 h; in short: as §3

Compound | IC50
O=c1sc2ccccc2n1CCCCCN1CCN(CCCCCn2c(=O)sc3ccccc32)CC1 | 25 µM
O=c1sc2ccccc2n1CCCCCCN1CCN(CCCCCn2c(=O)sc3ccccc32)CC1 | 25 µM
O=c1sc2ccccc2n1CCCCCCN1CCN(CCCCCCn2c(=O)sc3ccccc32)CC1 | 24.3 µM

tested on: Rattus norvegicus; experiment: Antiinflammatory activity in albino rat assessed as inhibition of carrageenan-induced paw edema at 30 mg/kg, ip administered 1 hr prior to carrageenan challenge measured 1 hr after induction of inflammation relative to control; type: functional; conditions: not given; in short: as §2

Compound | inhibition in vivo at 30 mg/kg
c1ccc2sc(SCCCCN3CCN(CCCCSc4nc5ccccc5s4)CC3)nc2c1 | 59.9%
O=C(c1ccccc1)c1ccc2n1CCC2C(=O)O (stereo unspecified) [KETOROLAC] | 70.5%
O=c1sc2ccccc2n1CCCCCCN1CCN(CCCCCn2c(=O)sc3ccccc32)CC1 | 33.9%
O=c1sc2ccccc2n1CCCCCCN1CCN(CCCCCCn2c(=O)sc3ccccc32)CC1 | 32.2%

tested on: Mus musculus; experiment: Antinociceptive activity in ip dosed Swiss mouse assessed as inhibition of acetic acid-induced writhing response administered 15 mins prior to acetic acid challenge measured for 20 mins relative to vehicle-treated control; type: functional, organism-based; conditions: not given
In short: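 Mice dosed i.p. with compound or vehicle 15 min before testing, or with indomethacin 3 mg/kg i.p. 30 min before. After 15 min habituation in an enclosure, 0.9% acetic acid given i.p. (1 ml/0.1 kg) and writhes counted for 20 min. Non-responders excluded; n = 4-6; mean ± SD.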

Compound | inhibition
c1ccc2sc(SCCCCN3CCN(CCCCSc4nc5ccccc5s4)CC3)nc2c1 | Dose-dependent effect
O=c1sc2ccccc2n1CCCCCCN1CCN(CCCCCCn2c(=O)sc3ccccc32)CC1 | Dose-dependent effect

tested on: not listed separately; experiment: Cytotoxicity against pig LLC-PK11 cells up to 25 ug/ml after 48 hrs by neutral red assay relative to control; type: cell-based, Sus scrofa; conditions: llc-pk11, 48 h; in short: as §1

Compound | Activity
c1ccc2sc(SCCCCN3CCN(CCCCSc4nc5ccccc5s4)CC3)nc2c1 | Non-toxic
O=c1sc2ccccc2n1CCCCCN1CCN(CCCCCn2c(=O)sc3ccccc32)CC1 | Non-toxic
O=c1sc2ccccc2n1CCCCCCN1CCN(CCCCCn2c(=O)sc3ccccc32)CC1 | Non-toxic
O=c1sc2ccccc2n1CCCCCCN1CCN(CCCCn2c(=O)sc3ccccc32)CC1 | Non-toxic
O=c1sc2ccccc2n1CCCCCCN1CCN(CCCCCCn2c(=O)sc3ccccc32)CC1 | Non-toxic
O=c1sc2ccccc2n1CCCCCN1CCN(CCn2c(=O)sc3ccccc32)CC1 | Non-toxic
O=c1oc2ccccc2n1CCCCCN1CCN(CCCCCn2c(=O)oc3ccccc32)CC1 | Non-toxic

tested on: Vero; experiment: Cytotoxicity against African green monkey Vero cells up to 25 ug/ml after 48 hrs by neutral red assay relative to control; type: cell-based; conditions: chlorocebus sabaeus; in short: as §1

Compound | Activity
c1ccc2sc(SCCCCN3CCN(CCCCSc4nc5ccccc5s4)CC3)nc2c1 | Non-toxic
O=c1sc2ccccc2n1CCCCCN1CCN(CCCCCn2c(=O)sc3ccccc32)CC1 | Non-toxic
O=c1sc2ccccc2n1CCCCCCN1CCN(CCCCn2c(=O)sc3ccccc32)CC1 | Non-toxic
O=c1sc2ccccc2n1CCCCCCN1CCN(CCCCCCn2c(=O)sc3ccccc32)CC1 | Non-toxic

tested on: SK-MEL; experiment: Cytotoxicity against human SK-MEL cells up to 25 ug/ml after 48 hrs by neutral red assay relative to control; type: cell-based; conditions: not given; in short: as §1

Compound | Activity
O=c1sc2ccccc2n1CCCCCCN1CCN(CCCCCn2c(=O)sc3ccccc32)CC1 | Non-toxic
O=c1sc2ccccc2n1CCCCCCN1CCN(CCCCCCn2c(=O)sc3ccccc32)CC1 | Non-toxic
O=c1sc2ccccc2n1CCCCCN1CCN(CCn2c(=O)sc3ccccc32)CC1 | Non-toxic
O=c1oc2ccccc2n1CCCCCN1CCN(CCCCCn2c(=O)oc3ccccc32)CC1 | Non-toxic

tested on: SK-MEL; experiment: Cytotoxicity against human SK-MEL cells after 48 hrs by neutral red assay relative to control; type: cell-based; conditions: not given; in short: as §3

Compound | IC50
c1ccc2sc(SCCCCN3CCN(CCCCSc4nc5ccccc5s4)CC3)nc2c1 | 17.5 µM
O=c1sc2ccccc2n1CCCCCN1CCN(CCCCCn2c(=O)sc3ccccc32)CC1 | 19.8 µM
O=c1sc2ccccc2n1CCCCCCN1CCN(CCCCn2c(=O)sc3ccccc32)CC1 | 14.5 µM

tested on: Rattus norvegicus; experiment: Antiinflammatory activity in albino rat assessed as inhibition of carrageenan-induced paw edema at 30 mg/kg, ip administered 1 hr prior to carrageenan challenge measured 4 hrs after induction of inflammation relative to control; type: functional; conditions: not given; in short: as §2

Compound | inhibition in vivo at 30 mg/kg
c1ccc2sc(SCCCCN3CCN(CCCCSc4nc5ccccc5s4)CC3)nc2c1 | 47.1%
O=C(c1ccccc1)c1ccc2n1CCC2C(=O)O (stereo unspecified) [KETOROLAC] | 79.3%
O=c1sc2ccccc2n1CCCCCCN1CCN(CCCCCn2c(=O)sc3ccccc32)CC1 | 34.9%
O=c1sc2ccccc2n1CCCCCCN1CCN(CCCCCCn2c(=O)sc3ccccc32)CC1 | 36.9%

tested on: Rattus norvegicus; experiment: Antiinflammatory activity in albino rat assessed as inhibition of carrageenan-induced paw edema at 30 mg/kg, ip administered 1 hr prior to carrageenan challenge measured 3 hrs after induction of inflammation relative to control; type: functional; conditions: not given; in short: as §2

Compound | inhibition in vivo at 30 mg/kg
c1ccc2sc(SCCCCN3CCN(CCCCSc4nc5ccccc5s4)CC3)nc2c1 | 63.4%
O=C(c1ccccc1)c1ccc2n1CCC2C(=O)O (stereo unspecified) [KETOROLAC] | 75.4%
O=c1sc2ccccc2n1CCCCCCN1CCN(CCCCCn2c(=O)sc3ccccc32)CC1 | 34.7%
O=c1sc2ccccc2n1CCCCCCN1CCN(CCCCCCn2c(=O)sc3ccccc32)CC1 | 39.3%
